Experimental data from different studies.
Each line is one published result; the experiments were not run side by side.
Target: Death-associated protein kinase 2 (DAPK2, Homo sapiens, UniProt Q9UIK4)

| Compound | observed | method | concentration | remaining binding |
| --- | --- | --- | --- | --- |
| CC1CCCN1c1nccc(-c2cnn3ncccc23)n1 (stereo not shown) | binding | – | 1 µM | 86% |
| CC(=O)C1=C(C)N(c2cccc(C(F)(F)F)c2)C(=O)N[C@@H]1c1ccc(C#N)nc1 | cell-free assay | competition with immobilised ligand | 1 µM | 79.2% |
| COc1cnc(Nc2cccc(S(N)(=O)=O)c2)nc1N1CCN(c2ccccc2)CC1 | binding | competition with immobilised ligand | 1 µM | 78% |
| c1cnn2ncc(-c3ccnc(N4CCC45COC5)n3)c2c1 | binding | – | 1 µM | 70% |
| COc1cnc(Nc2cccc(S(N)(=O)=O)c2)nc1N1CCN(c2ccccc2)C(=O)C1 | binding | competition with immobilised ligand | 1 µM | 100% |
| CS(=O)(=O)N1CCCC(NC(=O)[C@H](CCC2CCCCC2)NC(=O)c2ccc(CNc3ncnc4c3nnn4-c3ccccc3)cc2)C1 (stereo partly shown) | cell-free assay | competition with immobilised ligand | 0.1 µM | 90% |
| C[C@@H]1CCN(c2nccc(-c3cnn4ncccc34)n2)C1 | binding | – | 1 µM | 85% |
| Nc1c(C(=O)NCc2ccc(C(=O)NCCCC3CCCCC3)cc2)cnn1-c1ccccc1 | cell-free assay | competition with immobilised ligand | 0.1 µM | 100% |
| O=C(NCC1CCOCC1)c1n[nH]cc1NC(=O)c1c(F)cccc1F | binding | competition with immobilised ligand | 1 µM | 95% |
| C=CC(=O)N1CCC(C(=O)NCC(=O)N2CCN(c3nc(-c4cnc(N)nc4C(F)F)nc(N4CCOCC4)n3)CC2)CC1 | binding | competition with immobilised ligand | 1 µM | 95% |
| O=C(c1ccc(Nc2ncc(Cl)c(-c3ccc(Cl)s3)n2)cc1)N1CCC(N2CCCC2)CC1 | binding | competition with immobilised ligand | 1 µM | 29% |
| CN(c1nccc(-c2cnn3ncccc23)n1)C1CC1 | binding | – | 1 µM | 76% |
| Cc1c(NC(=O)c2cc(C(N)=O)nc3cc(F)ccc23)c(C(F)(F)F)nn1Cc1ccc(C#N)cc1 | cell-free assay | competition with immobilised ligand | 1 µM | 99% |
| CN(CCCC(F)(F)F)c1nccc(-c2cnn3ncccc23)n1 | binding | – | 1 µM | 97% |
| O=C(NCCCN1CCOCC1)c1ccc(Nc2ncc(Cl)c(-c3ccc(Cl)s3)n2)cc1 | binding | competition with immobilised ligand | 1 µM | 38% |
| C[C@@H](c1ccc(-n2cnc3c(N)ncnc32)cc1)N1CCc2nn(C)c(Cc3ccccc3)c2C1=O | binding | competition with immobilised ligand | 0.1 µM | 100% |
| N#CC1(c2ccccn2)CCN(Cc2cc(C(=O)N3CCCC3)c(=O)n3ccccc23)CC1 | cell-free assay | competition with immobilised ligand | 1 µM | 94% |
| COc1ccnn2ncc(-c3ccnc(N(C)C)n3)c12 | binding | – | 1 µM | 91% |
| FC(F)(F)Oc1cccc(-c2cnc3ccc(-c4ccncc4)nn23)c1 | cell-free assay | competition with immobilised ligand | 5 µM | 66% |
| COc1ncc2cc3ccccc3nc2c1C#N | cell-free assay | competition with immobilised ligand | 5 µM | 97% |
| Cc1cnc(Nc2ccc(C(=O)N3CCC(N4CCCC4)CC3)cc2)nc1-c1cc2ccccc2s1 | binding | competition with immobilised ligand | 1 µM | 8.9% |
| C[C@H](NC(=O)c1cnc2n1[C@](C)(Cc1ccc(C#N)cc1)C(=O)N2c1cc(Cl)c(F)c(Cl)c1)C(=O)NC1(c2ccccn2)CC1 | cell-free assay | competition with immobilised ligand | 1 µM | 100% |
